According to ChEMBL document CHEMBL3785064, “Cylindrofridins A-C, Linear Cylindrocyclophane-Related Alkylresorcinols from the Cyanobacterium Cylindrospermum stagnale” (J Nat Prod, 2016):
Values after ≈ are worked out from the molar mass of the structure shown.

Tests used:
[1] = system: Staphylococcus aureus; experiment: Antibacterial activity against methicillin-resistant Staphylococcus aureus isolate 1 B690208 after 24 hrs; assay type: functional; conditions: isolate 1 B690208, 24 h
Procedure, shortened: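 MIC determined against MRSA; vancomycin and fusidic acid served as positive controls.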

[2] = system: HaCaT; experiment: Cytotoxicity against human HaCaT cells by Cell titre-blue assay; assay type: cell-based
Procedure, shortened: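 Nontumorigenic human keratinocyte HaCaT cells were tested with mitoxantrone as the positive control, and results are reported as IC50 in μM.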

[3] = system: Escherichia coli; experiment: Antibacterial activity against Escherichia coli isolate 13 V676803 after 24 hrs; assay type: functional; conditions: isolate 13 V676803, 24 h
[4] = system: Streptococcus pneumoniae; experiment: Antibacterial activity against Streptococcus pneumoniae ATCC 49619 after 24 hrs; assay type: functional; conditions: ATCC 49619, 24 h
[5] = system: Klebsiella pneumoniae; experiment: Antibacterial activity against Klebsiella pneumoniae isolate 18 B224106 after 24 hrs; assay type: functional; conditions: isolate 18 B224106, 24 h
[6] = system: Pseudomonas aeruginosa; experiment: Antibacterial activity against Pseudomonas aeruginosa isolate 22 V143708 after 24 hrs; assay type: functional; conditions: isolate 22 V143708, 24 h

How did the MIC [1] turn out when `CC(=O)O[C@H]1C[C@@]2(C)[C@@H](C[C@@H](O)[C@H]3[C@@]4(C)CC[C@@H](O)[C@@H](C)[C@@H]4CC[C@@]32C)/C1=C(\CCC=C(C)C)C(=O)O` [FUSIDIC ACID] was run?
Its MIC is 1.4 µM (≈ 0.723 µg/mL).

Which IC50 [2] does the source give for `O=C1c2c(O)ccc(O)c2C(=O)c2c(NCCNCCO)ccc(NCCNCCO)c21` [MITOXANTRONE] here?
Its IC50 is 3.9 µM.

For `CCCC[C@H]1CCCC[C@H](C)[C@@H](O)c2cc(O)c(c(O)c2)[C@@H](CCCC)CCCC[C@H](C)[C@@H](OC(C)=O)c2cc(O)c1c(O)c2`, which MIC [3] is on record?
The MIC was > 80 µM.

And the MIC [4]?
The MIC was 0.3 µM (≈ 0.188 µg/mL).

What about the IC50 [2] of the same molecule?
The IC50 was 2.9 µM.

What about the MIC [1] of the same molecule?
Its MIC is 0.1 µM (≈ 0.0627 µg/mL).

What about the MIC [5] of the same molecule?
Its MIC is > 80 µM.

And the MIC [6]?
Its MIC is > 80 µM.

How did the MIC [3] turn out when `CCCCC(Cl)CCCC[C@H](C)[C@@H](OC(C)=O)c1cc(O)cc(O)c1` (some centres undefined) was run?
Its MIC is > 135 µM.

What about the MIC [4] of the same molecule?
The MIC was 17 µM (≈ 6.31 µg/mL).

What about the IC50 [2] of the same molecule?
The IC50 was 100 µM.

What about the MIC [1] of the same molecule?
The MIC was 8.6 µM (≈ 3.19 µg/mL).

What about the MIC [5] of the same molecule?
Its MIC is > 135 µM.

What about the MIC [6] of the same molecule?
Its MIC is > 135 µM.

For `CN[C@@H](CC(C)C)C(=O)N[C@H]1C(=O)N[C@@H](CC(N)=O)C(=O)N[C@H]2C(=O)N[C@H]3C(=O)N[C@H](C(=O)N[C@@H](C(=O)O)c4cc(O)cc(O)c4-c4cc3ccc4O)[C@H](O)c3ccc(c(Cl)c3)Oc3cc2cc(c3O[C@H]2O[C@@H](CO)[C@H](O)[C@@H](O)[C@@H]2O[C@@H]2C[C@@](C)(N)[C@@H](O)[C@@H](C)O2)Oc2ccc(cc2Cl)[C@H]1O`, which MIC [4] is on record?
The MIC was 3.8 µM (≈ 5.51 µg/mL).

`CCCCC(Cl)CCCC[C@H](C)[C@@H](O)c1cc(O)c([C@@H](CCCC)CCCC[C@H](C)[C@@H](OC(C)=O)c2cc(O)cc(O)c2)c(O)c1` (some centres undefined) was tested. Which MIC [3] did it give?
Its MIC is > 75 µM.

And the MIC [4]?
The MIC was > 75 µM.

What about the IC50 [2] of the same molecule?
Its IC50 is 25 µM.

What about the MIC [1] of the same molecule?
The MIC was > 75 µM.

And the MIC [5]?
Its MIC is > 75 µM.

What about the MIC [6] of the same molecule?
Its MIC is > 75 µM.

`CCCC[C@H]1CCCC[C@H](C)[C@@H](O)c2cc(O)c(c(O)c2)[C@@H](CCCC)CCCC[C@H](C)[C@@H](O)c2cc(O)c1c(O)c2` [CYLINDROCYCLOPHANE A] was tested. Which MIC [3] did it give?
The MIC was > 85 µM.

And the MIC [4]?
The MIC was 0.3 µM (≈ 0.175 µg/mL).

What about the IC50 [2] of the same molecule?
Its IC50 is 5 µM.

What about the MIC [1] of the same molecule?
Its MIC is 0.1 µM (≈ 0.0585 µg/mL).

What about the MIC [5] of the same molecule?
The MIC was > 85 µM.

And the MIC [6]?
The MIC was > 85 µM.

For `CCCCC(Cl)CCCC[C@H](C)[C@@H](OC(C)=O)c1cc(O)c([C@@H](CCCC)CCCC[C@H](C)[C@@H](OC(C)=O)c2cc(O)cc(O)c2)c(O)c1` (some centres undefined), which MIC [3] is on record?
The MIC was > 71 µM.

What about the MIC [4] of the same molecule?
The MIC was > 71 µM.

What about the IC50 [2] of the same molecule?
Its IC50 is 25 µM.

And the MIC [1]?
The MIC was > 71 µM.

What about the MIC [5] of the same molecule?
Its MIC is > 71 µM.

What about the MIC [6] of the same molecule?
The MIC was > 71 µM.

`CCCC[C@H]1CCCC[C@H](C)[C@@H](OC(C)=O)c2cc(O)c(c(O)c2)[C@@H](CCCC)CCCC[C@H](C)[C@@H](OC(C)=O)c2cc(O)c1c(O)c2` was tested. Which MIC [3] did it give?
Its MIC is > 75 µM.

What about the MIC [4] of the same molecule?
Its MIC is 2.4 µM (≈ 1.61 µg/mL).

And the IC50 [2]?
The IC50 was 11 µM.

What about the MIC [1] of the same molecule?
The MIC was 0.9 µM (≈ 0.602 µg/mL).

What about the MIC [5] of the same molecule?
Its MIC is > 75 µM.

And the MIC [6]?
The MIC was > 75 µM.
